Assay results from PMC4130767 (Bioorganic & medicinal chemistry letters, 2014).

System: serine hydrolases in the HeLa cell membrane protein fraction
Test: ABPP-SILAC identification of serine hydrolase targets in cells
Format: cell-based
Details: 20 μM, 4 h, FP-biotin probe
Summary of the method: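 Intact HeLa cells were cultured with test compound at 20 μM or DMSO control for 4 h. Membrane proteins were then isolated and labelled with FP-biotin probe for ABPP-SILAC. The read-out is the light/heavy ratio per serine hydrolase: 1 means no inhibition and 0 means complete inhibition. Two independent replicates were run.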

| Compound | selectivity/sensitivity profile against serine hydrolases |
| --- | --- |
| O=C(N1CCCCC1)n1cccn1 [compound 10] | more selective nature |
| N#Cc1cnn(C(=O)N2CCCCC2)c1 [compound 12] | more sensitive nature |
